The values that follow come from ChEMBL document CHEMBL3797075 (Bioorg Med Chem, 2016).

pIC50: −log10 of the molar value. The source made the active and inactive calls. The rule behind the calls is not given here.

The target of experiment [1] is T1, Steryl-sulfatase (Homo sapiens) (UniProt P08842).
T1 sequence (whole entry): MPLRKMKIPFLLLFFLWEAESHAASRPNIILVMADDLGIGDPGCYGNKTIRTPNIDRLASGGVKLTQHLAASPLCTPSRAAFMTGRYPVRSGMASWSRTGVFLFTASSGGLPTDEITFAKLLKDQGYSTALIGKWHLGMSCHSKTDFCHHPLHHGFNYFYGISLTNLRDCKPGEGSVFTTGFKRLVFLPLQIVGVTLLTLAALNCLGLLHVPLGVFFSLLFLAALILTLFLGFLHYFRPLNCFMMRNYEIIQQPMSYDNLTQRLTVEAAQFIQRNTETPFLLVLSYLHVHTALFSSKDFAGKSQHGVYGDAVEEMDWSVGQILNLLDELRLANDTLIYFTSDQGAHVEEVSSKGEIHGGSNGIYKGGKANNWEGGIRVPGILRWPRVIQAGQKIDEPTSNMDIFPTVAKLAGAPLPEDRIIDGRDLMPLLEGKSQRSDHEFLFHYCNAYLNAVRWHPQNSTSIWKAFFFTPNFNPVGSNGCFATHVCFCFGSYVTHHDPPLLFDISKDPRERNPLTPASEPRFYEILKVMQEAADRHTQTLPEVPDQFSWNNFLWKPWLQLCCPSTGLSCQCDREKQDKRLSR
Briefly: Inhibition of steroid sulfatase (unknown origin) at 10 uM. In a few lines:
(§1)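 STS source was lysate of human JEG-3 choriocarcinoma cells at 125 µg protein/mL. Substrate was [³H]E₁S adjusted to 20 µM with unlabelled E₁S. Inhibitor was added at a single 10 µM or at 0.5–20 µM, incubated for 1 h. Product was extracted into toluene, with [4-¹⁴C]E₁ correcting for losses. Values are % inhibition, triplicate mean.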

Experiment [2] concerns the target T1, Steryl-sulfatase (Homo sapiens). Briefly: Inhibition of steroid sulfatase in human JEG-3 cells assessed as […]Estrone formation using [3H]E1S as substrate at 10 uM. In kind it is cell-based. The essentials: (§2)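 Intact JEG-3 monolayers were incubated for 20 h at 37 °C in serum-free EMEM with [³H]E₁S (5 pmol, 60 Ci/mmol), with or without inhibitor. Estrone was separated from E₁S by toluene partition, with [¹⁴C]estrone correcting for recovery. Counts were read by scintillation, and hydrolysed E₁S mass was derived from ³H counts and substrate specific activity. Values are triplicate means.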

Experiment [3] shares this target. Briefly: Inhibition of steroid sulfatase in human JEG-3 cells assessed as […]Estrone formation using [3H]E1S as substrate at 20 uM. In kind it is cell-based. The essentials:
as §2

For experiment [4] the target is unchanged. As to the kind of experiment: Inhibition of steroid sulfatase (unknown origin). The essentials:
as §1

Experiment [5] shares this target. Briefly: Inhibition of steroid sulfatase (unknown origin) at 20 uM. The essentials:
as §1

Experiment [6] shares this target. Briefly: (§3) Inhibition of steroid sulfatase in human JEG-3 cells assessed as […]Estrone formation using [3H]E1S as substrate. In kind it is cell-based. In a few lines:
as §2

The target of a further experiment is T2, Steryl-sulfatase (Homo sapiens, UniProt P08842).
T2 sequence (P08842 whole entry): T1 sequence (whole entry)
The description is as §3. Type of experiment: cell-based. In a few lines: as §2

For the compound `CNS(=O)(=O)Oc1ccc(NC(=O)C2CCCCC2)cc1`, the inhibition entry in experiment [1] is “Active”.

For the compound `NS(=O)(=O)Oc1ccc(NC(=O)C2CCCCC2)cc1`, the inhibition was 86.1% in experiment [2]; 93.9% in experiment [3]; “Dose-dependent effect” in experiment [4]; 72% in experiment [5]; “Dose-dependent effect” in experiment [6]; 55.7% in experiment [1]. In addition, on Steryl-sulfatase, the pIC50 was 6.38.

With `Cc1ccc(S(=O)(=O)Oc2ccc(NC(=O)C3CCCC3)cc2)cc1`, the inhibition entry in experiment [1] was “Active”.

Turning to `CNS(=O)(=O)Oc1ccc(NC(=O)C2CCCC2)cc1`, in experiment [1], the inhibition entry is “Active”.

For the compound `CN(C)S(=O)(=O)Oc1ccc(NC(=O)C2CCCCC2)cc1`, the inhibition result in experiment [1] is “Active”.

`CCS(=O)(=O)Oc1ccc(NC(=O)C2CCCCC2)cc1`: in experiment [1], the inhibition entry is “Active”.

`Cc1ccc(S(=O)(=O)Oc2ccc(NC(=O)C3CCCCC3)cc2)cc1`: in experiment [1], the inhibition result is “Active”.

As usually defined, the inhibition is the share of the control response that was lost under treatment. By pIC50 is commonly meant the negative decadic logarithm of the IC50, by convention in mol/L.
